Read-outs that look alike come from different tables or passages of the source.

Data on 4 compounds can be found in article PMC12505120 (RSC Advances, 2025).

In assay [1] the target is HSA (Homo sapiens, UniProt P02768). The assay can be described thus: HSA tryptophan fluorescence quenching. It counts as binding. The following applies: for Stern–Volmer quenching constant Ksv × 10^4: values × 10^4, HSA 2.5 μM, Tris–HCl pH 7.4, 10% DMSO, 24 h; for ΔG: ΔG = −RT ln Kb; for predominant interaction mode with HSA: according to Ross's proposal from the signs of ΔH and ΔS. The procedure, abridged: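 HSA in Tris–HCl (4.5 mM Trizma HCl, 0.5 mM Trizma base, 50 mM NaCl) held at 2.5 μM with test compound at 1, 2.5, 5, 10, 15, 20, 25 or 30 μM, using 10% DMSO. Incubated 24 h in a water bath at 300 K or 310 K. Excitation 270 nm, emission 300–500 nm, triplicates. Intensity at 330 nm fitted to Stern–Volmer (F0/F vs [Q]) and log((F0−F)/F) vs log[Q]. ΔG = −RT ln Kb.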
Chain of HSA (P02768 25-609): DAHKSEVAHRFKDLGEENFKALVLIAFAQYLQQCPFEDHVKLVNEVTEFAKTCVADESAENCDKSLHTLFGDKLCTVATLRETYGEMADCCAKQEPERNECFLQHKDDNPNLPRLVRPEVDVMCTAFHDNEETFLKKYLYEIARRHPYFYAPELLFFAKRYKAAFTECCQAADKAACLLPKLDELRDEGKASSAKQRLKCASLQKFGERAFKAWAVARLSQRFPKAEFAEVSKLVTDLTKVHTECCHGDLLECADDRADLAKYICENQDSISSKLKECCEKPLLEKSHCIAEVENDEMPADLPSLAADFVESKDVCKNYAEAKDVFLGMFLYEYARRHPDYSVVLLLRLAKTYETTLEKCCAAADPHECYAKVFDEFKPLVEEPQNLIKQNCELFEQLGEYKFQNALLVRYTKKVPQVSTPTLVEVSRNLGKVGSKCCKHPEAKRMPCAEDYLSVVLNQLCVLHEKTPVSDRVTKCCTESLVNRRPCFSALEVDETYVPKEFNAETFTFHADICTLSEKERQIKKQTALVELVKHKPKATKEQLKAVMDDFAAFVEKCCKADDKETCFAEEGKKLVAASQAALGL

For assay [2], the system named is bovine serum albumin (BSA). The following applies: cited from earlier work.

For the compound `COc1ccc(/C=C/c2ccc(B3OC(C)(C)C(C)(C)O3)cc2)cc1` [3b], in assay [1] (T 300 K), the ΔS was found to be 82.1 J mol^−1 K^−1, the “Stern–Volmer quenching constant Ksv × 10^4” value came to 5.91 M^−1 and the ΔG was -5.69 kcal/mol. In assay [1] (T 310 K), the ΔS is 83.3 J mol^−1 K^−1, the “Stern–Volmer quenching constant Ksv × 10^4” value worked out at 8.69 M^−1 and the ΔG is -6.36 kcal/mol. Further, the “predominant interaction mode with HSA” value in assay [1] was “hydrophobic interactions”. Moreover, the fluorescence quenching mechanism result in assay [1] (from temperature dependence of Ksv at 300 and 310 K) is on record as “dynamic fluorescence quenching mechanism”.
With `COc1ccc(/C=C/c2cccc3c2COB3O)cc1` [5a], in assay [1] (T 300 K), the ΔS worked out at 105.1 J mol^−1 K^−1, the “Stern–Volmer quenching constant Ksv × 10^4” value amounted to 10.1 M^−1 and the ΔG is -7 kcal/mol. Further, in assay [1] (T 310 K), the ΔS is 122.4 J mol^−1 K^−1, the “Stern–Volmer quenching constant Ksv × 10^4” value is reported as 17.7 M^−1 and the ΔG was -8.58 kcal/mol. Also, in assay [1], the “predominant interaction mode with HSA” value is on record as “hydrophobic interactions”.
Turning to `COc1ccc(/C=C/c2ccc(B(O)O)cc2)cc1` [7a], in assay [1] (T 300 K), the ΔS turned out to be 74.5 J mol^−1 K^−1, the “Stern–Volmer quenching constant Ksv × 10^4” value is on record as 1.05 M^−1 and the ΔG is -6.69 kcal/mol. Moreover, in assay [1] (T 310 K), the ΔS was determined as 22.9 J mol^−1 K^−1, the “Stern–Volmer quenching constant Ksv × 10^4” value came to 0.53 M^−1 and the ΔG is -3.08 kcal/mol. In addition, the “predominant interaction mode with HSA” value in assay [1] is given as “electrostatic forces”.
On to `Oc1ccccc1-c1nc2ccccc2[nH]1` [HPBI, 2-(2-hydroxyphenyl)benzimidazole], for which the figures for the “binding constant to BSA” value in assay [2] (HPBI complexed with benzoxaborole) and in assay [2] (free HPBI) were 1.2e+06 M⁻¹ and 20000 M⁻¹, respectively.
